Source: PubChem BioAssay (Broad Institute)
RAD54 branch – inhibitors of human RAD54 branch migration | Q92698 | RAD54 Holliday junction branch migration, FAM/BHQ fluorescence | inhibition, % at 10.4 µM | 360,000 compounds, 0.14% hits | AID 602329;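 active means mean normalized replicate activity at least 40 and at least half of replicates scoring 40 or more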;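 further: 0% = median of neutral control wells and 100% = median of positive control wells; inhibitors cause a drop in the FAM fluorescence signal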
Target sequence (Q92698 whole entry, looked up): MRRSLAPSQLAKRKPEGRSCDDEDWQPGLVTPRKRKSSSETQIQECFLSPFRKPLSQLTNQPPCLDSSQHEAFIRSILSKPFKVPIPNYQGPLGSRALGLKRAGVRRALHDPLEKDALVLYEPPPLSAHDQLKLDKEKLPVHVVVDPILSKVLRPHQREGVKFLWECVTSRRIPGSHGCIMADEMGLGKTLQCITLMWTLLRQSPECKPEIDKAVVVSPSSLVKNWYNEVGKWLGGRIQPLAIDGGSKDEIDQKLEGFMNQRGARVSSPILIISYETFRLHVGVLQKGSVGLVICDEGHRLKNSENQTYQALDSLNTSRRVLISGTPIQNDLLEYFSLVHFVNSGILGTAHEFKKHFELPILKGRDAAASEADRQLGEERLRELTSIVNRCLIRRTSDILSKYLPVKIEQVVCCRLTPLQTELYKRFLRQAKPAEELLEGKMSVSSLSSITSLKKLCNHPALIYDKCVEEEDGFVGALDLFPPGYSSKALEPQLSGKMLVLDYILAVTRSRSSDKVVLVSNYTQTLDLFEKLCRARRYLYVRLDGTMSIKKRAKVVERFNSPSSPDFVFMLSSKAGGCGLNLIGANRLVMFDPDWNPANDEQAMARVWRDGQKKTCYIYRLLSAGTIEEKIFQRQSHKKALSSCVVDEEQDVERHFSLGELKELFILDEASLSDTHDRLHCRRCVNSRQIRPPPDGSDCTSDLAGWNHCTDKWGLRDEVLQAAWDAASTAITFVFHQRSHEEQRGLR
E-sel inducer – induces E-selectin expression in human endothelial cells; HUVEC E-selectin immunofluorescence imaging; normalized: neutral wells 0, TNF-alpha wells 100; P16581; AID 686992; 260,000 compounds, 0.37% hits; activation, % at 7.58 µM;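 active means mean E-selectin-positive cell signal at least 10% of the positive control, reached in at least 60% of replicates, without over 20% cell loss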
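System: HUVEC / Compound: single concentration / Signal: immunofluorescence imaging / Read-out: percent E-selectin-positive cells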
RAD52 inh – blocks human RAD52 DNA annealing; recombinant RAD52 DNA annealing, FRET fluorescence; 360,000 compounds, 0.46% hits; P43351; inhibition, % at 18.7 µM;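 active means every replicate showing at least 50% inhibition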
PglD DTNB – blocks C. jejuni PglD acetyltransferase activity; purified PglD enzyme, DTNB colorimetric CoA detection; inhibition, % at 12.5 µM; 360,000 compounds, 0.098% hits; AID 602405; in the data active means inhibition above about 16%, passing the limit was not always enough
XiGFP reactiv – X-chromosome reactivation activator | 360,000 compounds, 0.055% hits | AID 743238 | activation, % at 7.58 µM | XiGFP mouse fibroblasts, % GFP-positive cells imaging, 3 d; cells co-treated with 5-aza-dC sensitizer; scaled so ellipticine positive control = 100%;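 active means mean normalized replicate activation at least 10% and every replicate at or above 10%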;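 further: 0% = median of on-plate neutral control wells and 100% = ellipticine 6 µM median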
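material = 68-5-11 XiGFP fibroblast line | medium = DMEM plus 5-aza-dC sensitizer | schedule = 3 days compound exposure | benchmarks = positive control ellipticine, 6 µM final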
rRNA inh HTS – selective bacterial rRNA inhibition in E. coli | E. coli WT GFP vs humanized-ribosome RFP mutants, fluorescence, 24 h; active compounds read low; DMSO median 0, no signal -100 | GFP signal change (wild-type ribosome), % (test concentration not listed) | 350,000 compounds, 1.6% hits | AID 720706;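 active means significant combined selectivity score with lowered wild-type GFP, culture density cut under 30%, mutant RFP and density less affected; inactive means any of these conditions unmet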
* hit, by the source's call; · = no result shown. Hits are enriched below; roughly 2% of the tested compounds scored in any of these assays.

SMILES	RAD54 branch	E-sel inducer	RAD52 inh	PglD DTNB	XiGFP reactiv	rRNA inh HTS
COC(=O)C1=C(C)NC(C)=C(C(=O)OC)C1C(=O)OC(C)C(=O)c1ccccc1 (stereo unspecified)	7.7	77.3*	-11.7	-2.9	0.2	4.3
Cc1ccc(Nc2nc(N)c([N+](=O)[O-])c(N3CCOCC3)n2)cc1C	-1.1	·	-15.6	-0.6	0.0	-30.2
COc1cccc(CNC(=O)CN2c3cccc4cccc(c34)S2(=O)=O)c1	0.4	1.9	-22.3	1.6	0.2	-36.8*
O=C(Nc1ccccc1)N1C[C@@H]2[C@H](c3ccccc31)[C@@H](CO)N2Cc1ccccc1	-4.3	-0.3	-1.6	2.5	0.1	-7.0
COc1ccc(CN(C)C[C@H]2OCCCC[C@H](C)Oc3ccc(NS(=O)(=O)c4ccc(F)cc4)cc3C(=O)N([C@H](C)CO)C[C@H]2C)cc1	-0.2	·	54.9*	0.9	0.0	5.7
COc1ccc(S(=O)(=O)N(Cc2cccnc2)Cc2cc3ccccc3[nH]c2=O)cc1	1.8	·	-13.1	-2.2	-0.1	-28.9*
Cc1c(CCOC(=O)C23CC4CC(CC(C)(C4)C2)C3)sc[n+]1Cc1ccccc1	4.6	·	·	-0.1	·	·
COc1cccc(C(=O)NN2CC(O)=C(c3nc4ccccc4s3)C2=N)c1	·	·	-30.2	·	0.0	8.0
Cc1sc2ncnc(Sc3ccccc3C(=O)O)c2c1C	·	0.0	-21.4	·	0.1	-24.2*
O=C(O)c1ccc(Cl)cc1NC(=O)C1CCN(S(=O)(=O)c2cccs2)CC1	1.6	0.4	-8.0	-0.5	-0.2	-17.7*
COc1ccc(NC(=O)Cc2ccc(C)c(C)c2)cc1S(=O)(=O)N1CCCCC1	·	-0.3	-22.9	·	-0.1	-28.7*
C[C@H](CO)N1C[C@H](C)[C@@H](CN(C)Cc2ccc3c(c2)OCO3)OCCCC[C@H](C)Oc2ccc(NS(=O)(=O)c3ccccc3)cc2C1=O	-7.2	·	17.9	-5.5	0.2	1.3
COC(=O)COc1ccc(S(=O)(=O)N2CCc3ccccc3C2)cc1C	14.6	·	-6.9	4.4	·	-25.9*
C[C@H]1CN([C@@H](C)CO)C(=O)Cc2cc(NC(=O)CCCCCC(=O)Nc3ccccc3N)ccc2O[C@H]1CN(C)C(=O)NC1CCCCC1	3.6	1.0	3.1	1.9	0.0	2.8
CCOc1ccc(CCNC(=O)c2ccc(CS(=O)Cc3ccc(Cl)cc3)o2)cc1OCC (stereo unspecified)	3.9	0.1	-13.2	-3.4	0.3	-31.9*
O=C(C[C@@H]1C[C@H]2c3cc(NC(=O)Nc4ccccc4)ccc3O[C@H]2[C@H](CO)O1)NCC1CC1	2.8	-0.5	0.9	4.8	0.0	-1.8
Cn1c2ccccc2c2ccc3c(c21)C(=O)C=CC3=O	·	0.8	-1.2	·	0.2	-24.9*
CO[C@H]1CN(C)C(=O)c2ccc(NC(C)=O)cc2OC[C@H](C)N(C(=O)c2ccccc2)C[C@@H]1C	1.3	0.1	0.6	-2.4	-0.3	1.9
O=C1NC(=O)/C(=C/c2ccccc2Cl)N1	-5.7	0.2	-6.0	0.2	0.1	12.6
Cc1noc(C)c1NC(=O)N(C)C[C@@H]1Oc2ccc(NC(=O)c3ccncc3)cc2C(=O)N([C@@H](C)CO)C[C@H]1C	9.4	5.7	3.5	-0.1	-0.1	4.1
C[C@@H]1CN([C@H](C)CO)C(=O)c2cccc(NC(=O)C3CCCCC3)c2O[C@@H]1CN(C)S(C)(=O)=O	-0.9	1.3	-10.3	-3.0	-0.4	1.8
COc1cccc(S(=O)(=O)N2CC[C@H]3[C@H](CO)Nc4ccc(C#Cc5ccccc5)cc4[C@H]32)c1	-4.0	1.0	-1.3	-0.8	0.0	2.5
O=[N+]([O-])c1ccc(C2=NN(c3ccccc3)C(c3ccco3)C2)cc1 (stereo unspecified)	·	·	-39.6	·	86.0*	·
O=C(C1CCCC1)N1CC[C@@H]2[C@H](CO)Nc3ccc(C#Cc4ccc(F)cc4)cc3[C@@H]21	·	53.7*	-29.7	·	0.0	-1.4
COc1ccc(COC(=O)C2=C(C)NC(=O)NC2c2ccc(O)c(OC)c2)cc1 (stereo unspecified)	5.4	·	-17.6	3.2	·	-21.8*
SMILES	RAD54 branch	E-sel inducer	RAD52 inh	PglD DTNB	XiGFP reactiv	rRNA inh HTS
O=C(Nc1nc(-c2ccccc2)ns1)c1cccs1	-6.1	·	-6.6	0.4	·	-37.5*
Cc1cc(/C=C2/NC(=O)NC2=O)c(C)n1-c1ccncc1	0.2	4.3	-13.2	0.9	0.0	-27.5*
CSCCC(C(=O)NCc1ccccc1)n1c(-c2ccc3c(c2)CCO3)nc2ccccc21 (stereo unspecified)	·	0.4	-38.5	·	1.0	-17.1*
Cc1[nH]nc(C(=O)NN=Cc2ccccc2Cl)c1N=NN(C)C	·	0.2	-5.7	·	0.3	-21.0*
O=C(c1ccccc1)c1cccc(C(=O)c2ccccc2)c1	-3.7	·	·	-4.3	·	·
O=c1[nH]c(C2CCN(S(=O)(=O)c3ccc4c(c3)OCCO4)CC2)nc2c1nnn2Cc1ccccc1F	0.4	·	8.2	-0.8	0.1	-27.8*
COC(=O)c1c(C)[nH]c(C(=O)C(C)OC(=O)C2CC(=O)N(CCc3ccccc3)C2)c1C (stereo unspecified)	-5.0	1.1	-7.7	1.1	-0.1	·
O=C1O[C@@H](c2ccccc2)[C@@H](c2ccccc2)N2[C@@H](c3ccccc3OCCO)[C@]3(C(=O)Nc4ccc(C#CC5=CCCCC5)cc43)[C@@H](C(=O)N3CCN(c4ncccn4)CC3)[C@H]12	-2.8	·	-41.4	-11.2	·	·
COc1ccccc1C1CCN(Cc2ccccc2)CC1	6.3	-0.1	-2.9	-0.3	0.0	3.1
COc1ccc(NC(=O)N2CCCCN3[C@H](CO)[C@H](c4ccc(C#Cc5ccccn5)cc4)[C@H]3C2)cc1	41.6	-0.3	66.4*	-0.1	0.0	-8.2
CCCNC(=O)N(C)C[C@@H]1Oc2ncc(Br)cc2C(=O)N([C@@H](C)CO)C[C@@H]1C	0.4	-0.3	-12.1	0.3	-0.4	-0.3
C[C@@H]1CCCCO[C@@H](CN(C)S(=O)(=O)c2cn(C)cn2)[C@@H](C)CN([C@@H](C)CO)C(=O)c2cc(NC(=O)Nc3ccc(F)cc3)ccc2O1	-5.8	0.1	11.6	7.5	-0.2	-1.0
Cc1ccc(S(=O)(=O)Nc2cccc3c2O[C@@H](CN(C)Cc2ccc(C(=O)O)cc2)[C@@H](C)CN([C@@H](C)CO)C3=O)cc1	9.3	0.0	-15.4	-2.5	-0.3	-0.1
CCCS(=O)(=O)c1c(S(=O)(=O)CCC)c2c(C)cccn2c1C(N)=O	-2.7	·	·	-3.3	·	·
CC(C)NC(=O)Nc1ccc2c(c1)CC(=O)N([C@@H](C)CO)C[C@H](C)[C@@H](CN(C)Cc1ccccc1)O2	-4.1	-0.2	1.5	6.0	0.0	2.9
CN(C)c1ccc(C=c2c3cc(O)ccc3n3c2cc(-c2ccccc2)[n+]3C)cc1	·	139.0*	-42.2	·	0.0	19.8
C[C@]12c3[nH]c4ccc(Cl)cc4c3CCN1C(=O)[C@@H](CC(=O)NCc1ccco1)C[C@@H]2C(=O)N1CCCCC1	0.8	53.0*	-2.7	-1.4	0.0	-2.8
COc1ccc2[nH]c(=O)c(CN(c3ccccc3OC)S(=O)(=O)c3ccccc3)cc2c1	6.8	0.1	-2.8	-222.7	0.3	8.4
Cc1ccc(S(=O)(=O)N(Cc2ccccc2)C(C)C)cc1	-9.6	0.1	-15.7	-0.4	0.5	-23.6
COc1ccc2c3c([nH]c2c1)[C@H](CO)N(Cc1ccccc1)CC31CCN(C)CC1	·	-0.1	·	·	0.1	0.9
O=C(O)c1cccc(N2C(=O)c3ccc(Oc4ccc(Cl)cc4)cc3C2=O)c1	·	·	-89.3	·	0.1	-36.2*
Cc1c(C(=O)N(Cc2ccc(F)cc2)C2CCS(=O)(=O)C2)oc2ccccc12 (stereo unspecified)	-4.1	·	-8.1	-1.4	0.1	-23.2*
COc1ccc(CCNC(=O)c2cc3c(=O)n4ccccc4nc3n(C3CCCCC3)c2=N)cc1OC	38.5	·	29.1	2.6	0.0	-19.5*
